Assays:
SK-OV-3 cells [1] = experiment: Flow cytometry uptake with endocytic inhibitors; type: cell-based, human; details: F′-PEpYLGLD:[W5R4C]–SeNPs 1:10, SK-OV-3, 2 h, 37 °C, n = 3
SK-OV-3 cells [2] = experiment: Confocal microscopy on live cells; type: cell-based, human; details: F′-PEpYLGLD 5 μM with or without [W5R4C]–SeNPs 50 μM, SK-OV-3, 2 h, 37 °C
Summary of the method: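 SK-OV-3 cells, maintained in EMEM with 10% FBS and 1% penicillin–streptomycin at 37 °C under 5% CO2, were grown overnight on coverslips (1 × 10^5 cells per well). Fluorescein-labelled peptide (5 μM), alone or with peptide-capped selenium nanoparticles (50 μM), was added in opti-MEM for 2 h at 37 °C. Slides were washed and nuclei were DAPI-stained. Fluorescence intensity was compared with probe alone, in triplicate.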

CCN(c1nc(N)c(C(=O)N=C(N)N)nc1Cl)C(C)C [EIA, 5-(N-ethyl-N-isopropyl)-amiloride]
inhibition of uptake of F′-PEpYLGLD loaded [W5R4C]–SeNPs (SK-OV-3 cells [1]): 40%

CCN(CC)CCCC(C)Nc1ccnc2cc(Cl)ccc12 (stereo not shown) [chloroquine]
effect on uptake of F′-PEpYLGLD loaded [W5R4C]–SeNPs (in words) (SK-OV-3 cells [1]): did not significantly decrease

CN(C)CCCN1c2ccccc2Sc2ccc(Cl)cc21 [chlorpromazine]
effect on uptake of F′-PEpYLGLD loaded [W5R4C]–SeNPs (in words) (SK-OV-3 cells [1]): did not significantly decrease

C[C@@H]1[C@H](O)[C@@H](C)/C=C/C=C/CC/C=C/C=C/C=C/C=C/C(O[C@H]2O[C@H](C)[C@@H](O)[C@H](N)[C@@H]2O)CC2O[C@](O)(CC(O)C(O)CCC(O)CC(O)CC(O)CC(=O)O[C@H]1C)CC(O)C2C(=O)O (stereo partly shown) [nystatin]
inhibition of uptake of F′-PEpYLGLD loaded [W5R4C]–SeNPs (SK-OV-3 cells [1]): 52%

[N-]=[N+]=[N-].[Na+] [sodium azide]
effect on uptake of F′-PEpYLGLD loaded [W5R4C]–SeNPs (in words) (SK-OV-3 cells [1]): did not alter

F′-PEpYLGLD
intracellular fluorescence of F′-PEpYLGLD (confocal microscopy) (SK-OV-3 cells [2]): No green fluorescence

methyl-β-cyclodextrin
effect on uptake of F′-PEpYLGLD loaded [W5R4C]–SeNPs (in words) (SK-OV-3 cells [1]): did not significantly decrease
